Peptide text beside a SMILES is read from it. * marks the point of attachment. Cbz = O=C(OCc1ccccc1)*

Assay [1] concerns the target T1, sEH (Homo sapiens, UniProt P34913).
T1 sequence (P34913 1-555): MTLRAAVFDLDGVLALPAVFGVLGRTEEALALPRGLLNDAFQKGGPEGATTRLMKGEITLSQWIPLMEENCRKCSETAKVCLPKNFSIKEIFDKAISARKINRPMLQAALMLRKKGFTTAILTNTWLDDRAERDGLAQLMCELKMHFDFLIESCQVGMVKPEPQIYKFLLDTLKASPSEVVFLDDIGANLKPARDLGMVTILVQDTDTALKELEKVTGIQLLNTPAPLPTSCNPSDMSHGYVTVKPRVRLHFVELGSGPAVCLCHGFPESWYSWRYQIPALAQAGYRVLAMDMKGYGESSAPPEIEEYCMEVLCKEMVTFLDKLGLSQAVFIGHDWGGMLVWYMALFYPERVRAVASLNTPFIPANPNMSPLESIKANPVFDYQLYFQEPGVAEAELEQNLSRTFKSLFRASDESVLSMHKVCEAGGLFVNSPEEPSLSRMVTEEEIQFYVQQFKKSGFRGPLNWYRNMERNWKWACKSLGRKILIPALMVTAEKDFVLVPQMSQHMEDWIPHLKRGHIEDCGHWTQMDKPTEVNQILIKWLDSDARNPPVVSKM
In words: sEH degradation in HepG2 cells by immunoblot. It counts as cell-based. Conditions: for effect of co-treatment on sEH degradation induced by 1a: co-treatment with 1a, immunoblot. A general note: Immunoblotting shows a protein as a band on a membrane.

Assay [2] addresses T1, sEH. In words: sEH level in CRBN-knockout HEK293T cells. Format: cell-based. The method in brief:
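CRBN knockout HEK293T cells were maintained in high-glucose (4.5 g/L) DMEM with 10% fetal bovine serum, 100 units/mL penicillin and streptomycin.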

In a further assay the test system is EPHX2. Kind of assay: sEH transcription by qRT-PCR. It counts as cell-based, human.
Assay [3] deals with T1, sEH. Kind of assay: Residual sEH hydrolase activity of treated HepG2 cells. Format: cell-based. To be noted: HepG2, 1 μM, 24 h.
For assay [4], the target named is T1, sEH. Kind of assay: Immunofluorescence colocalization of sEH with compartment markers. Format: cell-based. To be noted: co-treatment with 1a. The method in brief: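 Fixed in 4% paraformaldehyde for 20 min, permeabilised with 0.02% Triton X-100, blocked 1 h at room temperature in 5% goat serum with 1% BSA. Mouse anti-sEH plus rabbit anti-LAMP2 at 4 °C overnight; Alexa Fluor 647/488 secondaries (1:500) for 1 h; DAPI 10 min. Imaged at 20x by high-content imaging, automated analysis. Colocalisation area normalised to cell count.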

Take `CC(C)C[C@H](NC(=O)[C@H](Cc1ccccc1)NC(=O)c1cnccn1)B(O)O` [BTZ, bortezomib]: the “effect of co-treatment on sEH degradation induced by 1a” value (shortened to “effect of co-treatment … by 1a”) on sEH [1] is “slightly reversed the sEH degradation induced by 1a but higher concentrations failed to block”. Also, the “effect of co-treatment on sEH degradation induced by 1e and 2a” value on sEH [1] (co-treatment with 1e or 2a) is given as “failed to block the degradation”.

`CC(C)C[C@@H](C=O)NC(=O)[C@H](CC(C)C)NC(=O)[C@H](CC(C)C)NC(=O)OCc1ccccc1` [MG132] (Cbz-Leu-Leu-Leu-aldehyde): at sEH [2], the “effect on sEH level in CRBN-knockout cells” value was “neither 1a nor MG132 affect sEH level”. Besides, in the assay with EPHX2, the “effect on transcription of sEH” value is “did not affect”. For the same compound, the “effect of co-treatment … by 1a” value at sEH [1] was “failed to block the degradation induced by PROTAC 1a and instead promoted sEH degradation”.

As for “trans-4-[4-(3-trifluoromethoxyphenyl-1-ureido)-cyclohexyloxy]-benzoic acid [Compound 1]”, the “sEH hydrolase activity after treatment” value on sEH [3] is on record as “only slight inhibition”. In addition, on sEH [1], the “effect of co-treatment … by 1a” value is “counteract the degradation effect”.

With `CO/C1=C\C(C)=C\[C@@H](C)[C@@H](O)[C@@H](C)C/C(C)=C/C=C/[C@H](OC)[C@@H]([C@@H](C)[C@@H](O)[C@H](C)[C@@]2(O)C[C@@H](O)[C@H](C)[C@@H](C(C)C)O2)OC1=O` [BafA1, bafilomycin A1], the “effect of co-treatment on 1a-promoted sEH colocalization with LAMP2” value at sEH [4] is listed as “reversed this trend”. Further, on sEH [1], the “effect of co-treatment … by 1a” value is on record as “blocked the degradation”.

`NS(=O)(=O)OC[C@@H]1C[C@@H](n2ccc3c(N[C@H]4CCc5ccccc54)ncnc32)C[C@@H]1O` [MLN4924]: the “effect of co-treatment … by 1a” value on sEH [1] was “blocked the sEH degradation”.

Regarding `N#Cc1ccc(COC[C@H]2O[C@@H](n3c(NCc4ccc(Cl)c(Cl)c4)nc4c(N)ncnc43)[C@H](O)[C@@H]2O)cc1` [VER155008], at sEH [1], the “effect of co-treatment … by 1a” value is recorded as “failed to rescue the sEH degradation”.

The values are drawn from paper PMC10586715 (ACS chemical biology, 2023).
